Legend:
Liver [1] = assay: Biodistribution in BALB/c mouse liver at 7.4 MBq, iv after 60 mins by gamma counting; assay type: ADME, organism-based; details: in vivo, 1 h
Method in brief: (§1)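 Tracer given intravenously to BALB/c mice; animals sampled at 10, 30, 60 and 120 min after injection. Organ radioactivity expressed as percentage of injected dose per gram of tissue (% ID/g), n = 12.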

Liver [2] = assay: Biodistribution in BALB/c mouse liver at 7.4 MBq, iv after 30 mins by gamma counting; assay type: ADME, organism-based; details: in vivo, 0.5 h; method in brief: as §1
Heart [3] = assay: Biodistribution in BALB/c mouse heart at 7.4 MBq, iv after 120 mins by gamma counting; assay type: ADME, organism-based; details: in vivo, 2 h; method in brief: as §1
Pancreas [4] = assay: Biodistribution in BALB/c mouse pancreas at 7.4 MBq, iv after 10 mins by gamma counting; assay type: ADME, organism-based; details: in vivo; method in brief: as §1
Intestine = assay: Biodistribution in BALB/c mouse intestine at 7.4 MBq, iv after 10 mins by gamma counting; assay type: ADME, organism-based; details: in vivo; method in brief: as §1
Heart [5] = assay: Biodistribution in BALB/c mouse heart at 7.4 MBq, iv after 60 mins by gamma counting; assay type: ADME, organism-based; details: in vivo, 1 h; method in brief: as §1
Nucleic Acid [6] = assay: Ratio of drug level in BALB/c mouse heart to liver at 7.4 MBq, iv after 60 mins by gamma counter; assay type: ADME, organism-based; details: in vivo, 1 h
Method in brief: (§2)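 Normal BALB/c mice were given the 18F tracer by i.v. injection. Tissues were sampled at 10, 30, 60 and 120 min. Activity is expressed as % injected dose per gram of tissue (n = 12), and organ ratios were taken from these values.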

Blood [7] = assay: Biodistribution in BALB/c mouse blood at 7.4 MBq, iv after 120 mins by gamma counting; assay type: ADME, organism-based; details: in vivo, 2 h; method in brief: as §1
Stomach [8] = assay: Biodistribution in BALB/c mouse stomach at 7.4 MBq, iv after 10 mins by gamma counting; assay type: ADME, organism-based; details: in vivo; method in brief: as §1
[9] = Octanol-NaCl aqueous solution partition coefficient, log P of the compound after 20 mins by gamma counting; assay type: physicochemical
Stomach [10] = assay: Biodistribution in BALB/c mouse stomach at 7.4 MBq, iv after 120 mins by gamma counting; assay type: ADME, organism-based; details: in vivo, 2 h; method in brief: as §1
Kidney [11] = assay: Biodistribution in BALB/c mouse kidney at 7.4 MBq, iv after 30 mins by gamma counting; assay type: ADME, organism-based; details: in vivo, 0.5 h; method in brief: as §1
Liver [12] = assay: Biodistribution in BALB/c mouse liver at 7.4 MBq, iv after 120 mins by gamma counting; assay type: ADME, organism-based; details: in vivo, 2 h; method in brief: as §1
Nucleic Acid [13] = assay: Ratio of drug level in BALB/c mouse heart to lung at 7.4 MBq, iv after 30 mins by gamma counter; assay type: ADME, organism-based; details: in vivo, 0.5 h; method in brief: as §2
Heart [14] = assay: Biodistribution in BALB/c mouse heart at 7.4 MBq, iv after 30 mins by gamma counting; assay type: ADME, organism-based; details: in vivo, 0.5 h; method in brief: as §1
Blood [15] = assay: Biodistribution in BALB/c mouse blood at 7.4 MBq, iv after 30 mins by gamma counting; assay type: ADME, organism-based; details: in vivo, 0.5 h; method in brief: as §1
Muscle tissue [16] = assay: Biodistribution in BALB/c mouse normal muscle at 7.4 MBq, iv after 30 mins by gamma counting; assay type: ADME, organism-based; details: in vivo, 0.5 h; method in brief: as §1
Nucleic Acid [17] = assay: Ratio of drug level in BALB/c mouse heart to blood at 7.4 MBq, iv after 120 mins by gamma counter; assay type: ADME, organism-based; details: other tissue, 2 h; method in brief: as §2
Kidney [18] = assay: Biodistribution in BALB/c mouse kidney at 7.4 MBq, iv after 120 mins by gamma counting; assay type: ADME, organism-based; details: in vivo, 2 h; method in brief: as §1
Bone [19] = assay: Biodistribution in BALB/c mouse bone at 7.4 MBq, iv after 30 mins by gamma counting; assay type: ADME, organism-based, Bone element; details: in vivo, 0.5 h; method in brief: as §1
Heart [20] = assay: Drug uptake in Sprague-Dawley rat heart at 37 MBq, iv after 0.5 hrs by micro PET analysis; assay type: ADME, organism-based; details: in vivo
Method in brief: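 Rats received the tracer intravenously and were imaged by micro-PET in coronal view at 0.5 h and 1.0 h after injection.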

Kidney [21] = assay: Biodistribution in BALB/c mouse kidney at 7.4 MBq, iv after 10 mins by gamma counting; assay type: ADME, organism-based; details: in vivo; method in brief: as §1
Pancreas [22] = assay: Biodistribution in BALB/c mouse pancreas at 7.4 MBq, iv after 30 mins by gamma counting; assay type: ADME, organism-based; details: in vivo, 0.5 h; method in brief: as §1
Muscle tissue [23] = assay: Biodistribution in BALB/c mouse normal muscle at 7.4 MBq, iv after 120 mins by gamma counting; assay type: ADME, organism-based; details: in vivo, 2 h; method in brief: as §1
Muscle tissue [24] = assay: Biodistribution in BALB/c mouse normal muscle at 7.4 MBq, iv after 10 mins by gamma counting; assay type: ADME, organism-based; details: in vivo; method in brief: as §1
H9c2 = assay: Cellular uptake in rat H9c2 cells after 0.5 to 2 hrs by gamma counting in presence of CCCP; assay type: ADME, cell-based
Method in brief: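 H9c2 cells incubated with radiotracer at 37 °C for 0.5, 1 or 2 h in the presence of 0.5 µM protonophore CCCP, which abolishes mitochondrial membrane potential. Uptake expressed as percentage of applied radioactivity; means ± SD of three measurements.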

Lung = assay: Biodistribution in BALB/c mouse lung at 7.4 MBq, iv after 60 mins by gamma counting; assay type: ADME, organism-based; details: in vivo, 1 h; method in brief: as §1
Liver [25] = assay: Biodistribution in BALB/c mouse liver at 7.4 MBq, iv after 10 mins by gamma counting; assay type: ADME, organism-based; details: in vivo; method in brief: as §1
Nucleic Acid [26] = assay: Ratio of drug level in BALB/c mouse heart to liver at 7.4 MBq, iv after 120 mins by gamma counter; assay type: ADME, organism-based; details: in vivo, 2 h; method in brief: as §2
Nucleic Acid [27] = assay: Ratio of drug level in BALB/c mouse heart to liver at 7.4 MBq, iv after 10 mins by gamma counter; assay type: ADME, organism-based; details: in vivo; method in brief: as §2
Bone [28] = assay: Biodistribution in BALB/c mouse bone at 7.4 MBq, iv after 60 mins by gamma counting; assay type: ADME, organism-based, Bone element; details: in vivo, 1 h; method in brief: as §1

[18F]CCOCC[P+](c1ccccc1)(c1ccccc1)c1ccccc1
Drug uptake (Liver [1]): 2.03 % ID/g
Drug uptake (Liver [2]): 2.42 % ID/g
Drug uptake (Heart [3]): 24.27 % ID/g
Drug uptake (Pancreas [4]): 8.8 % ID/g
Drug uptake (Intestine): 9.14 % ID/g
Drug uptake (Heart [5]): 19.96 % ID/g
Ratio (Nucleic Acid [6]): 9.87
Drug uptake (Blood [7]): 0.24 % ID/g
Drug uptake (Stomach [8]): 3.75 % ID/g
logP at 20 min [9]: 0.89
Drug uptake (Stomach [10]): 2.49 % ID/g
Drug uptake (Kidney [11]): 23.67 % ID/g
Drug uptake (Liver [12]): 1.33 % ID/g
Ratio (Nucleic Acid [13]): 3.71
Drug uptake (Heart [14]): 19.33 % ID/g
Drug uptake (Blood [15]): 0.22 % ID/g
Drug uptake (Muscle tissue [16]): 5.27 % ID/g
Ratio (Nucleic Acid [17]): > 102
Drug uptake (Kidney [18]): 9.28 % ID/g
Drug uptake (Bone [19]): 2.35 % ID/g
Drug uptake (Heart [20]): Active
Drug uptake (Kidney [21]): 36.05 % ID/g
Drug uptake (Pancreas [22]): 5.96 % ID/g
Drug uptake (Muscle tissue [23]): 3.2 % ID/g
Drug uptake (Muscle tissue [24]): 6.46 % ID/g
Drug uptake (H9c2): Not Active
Drug uptake (Lung): 4.01 % ID/g
Drug uptake (Liver [25]): 3.57 % ID/g
Ratio (Nucleic Acid [26]): 19.16
Ratio (Nucleic Acid [27]): 11.08
Drug uptake (Bone [28]): 2.44 % ID/g

Reference: ChEMBL document CHEMBL1949496, “Synthesis of [¹⁸F]-labeled (2-(2-fluoroethoxy)ethyl)triphenylphosphonium cation as a potential agent for myocardial imaging using positron emission tomography” (Bioorg Med Chem Lett, 2012)
